In publication PMC11483317 (Heliyon, 2024):
Entries after “also recorded” stand apart in the source; their conditions may differ.

How the values were obtained:
[1] = test system: brain capillary endothelial cells and astrocytes; details: cited from earlier work; for % of initial radioactivity in the abluminal medium: same bovine BBB model
brain = details: 20-days-old rats, tail vein perfusion 30 s; cited from earlier work
hBLECs [2] = assay: Intracellular accumulation in hBLECs, LC-MS; assay type: in vitro ADME, human; details: 180 min after incubation
In short: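 Human BBB model: cord-blood CD34+-derived endothelial cells on PET inserts, co-cultured ≥6 days with brain pericytes (37 °C, 5% CO2) to give hBLECs. Test lipid at 1 or 10 µM in 500 µL Ringer–HEPES (pH 7.4), luminal side, for 180 min. Cell lipids extracted by Folch method, quantified by C18 LC-MS, and expressed as % of initial concentration. Triplicates.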

[3] = test system: hBLECs of the human BBB model; assay: Toxicity assessment: hBLEC monolayer tightness by Lucifer yellow permeability; assay type: cell-based
In short: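 Integrity check run alongside transport, on PET inserts in Ringer–HEPES (pH 7.4, 37 °C). Lucifer yellow added luminally with test lipid (1 and 10 µM) or 1% DMSO as toxicity control. Abluminal sampled at 30–180 min, luminal at 180 min. Fluorescence read at ex 490/em 525 nm. Permeability divided by 1.12 cm² insert area gives Pe (cm/min), compared with untreated cells. Mean ± SD, n = 3.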

hBLECs [4] = assay: Passage / apparent permeability across hBLEC monolayer; assay type: in vitro ADME, human
In short: (§1)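 Test lipid at 1 or 10 µM in 500 µL Ringer–HEPES (pH 7.4) on the luminal side of hBLEC/pericyte co-culture inserts. Inserts moved to fresh 1.5 mL buffer wells at 30, 60, 120 and 180 min. Media lipids extracted by Bligh–Dyer and quantified by C18 LC-MS. %/min = quantity crossed ÷ initial luminal quantity ÷ time. Papp calculated per an earlier method. Mean ± SD, n = 3.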

[5] = as above; assay type: in vitro ADME, human; details: human, pH 7.4, apparent coefficient permeability (Papp), 10 μM, 180 min after transport across hBLECs
In short: as §1

brain DHA = details: normal adult mice, dietary; cited from earlier work

CC/C=C\C/C=C\C/C=C\C/C=C\C/C=C\C/C=C\CCC(=O)OC(COC(C)=O)COP(=O)([O-])OCC[N+](C)(C)C (stereo not drawn) [AceDoPC, 1-acetyl,2-docosahexaenoyl-glycerophosphocholine]
% of initial radioactivity in the abluminal medium [1]: 7.5%

CC/C=C\C/C=C\C/C=C\C/C=C\C/C=C\C/C=C\CCC(=O)O [DHA, Docosahexaenoic acid]
recovered in the brain, % of injected radioactivity (brain): 0.3–0.4%
% of initial radioactivity in abluminal medium ([1]; 5 μM, incubation 240 min): 5%
% of initial radioactivity in the abluminal medium [1]: 4.5%
intracellular accumulation in hBLECs (hBLECs [2]; 1 μM): lower than the limit of detection; also recorded: under the limit of quantification
intracellular accumulation in hBLECs (hBLECs [2]; 10 μM): 3.11 ± 1.24%
toxicity towards hBLECs (from LY permeability) ([3]; 10 μM): absence of toxicity
percentage of passage per min (lipids recovered in abluminal medium) (hBLECs [4]; 10 μM, 30 min post-incubation): 0.54%
percentage of passage per min (lipids recovered in abluminal medium) (hBLECs [4]; 10 μM, 120 min post-incubation): 0.40%
apparent coefficient permeability (Papp) (hBLECs [4]; 10 μM, 180 min after transport across hBLECs): 26.04 ×10⁻⁶ cm/s
percentage of passage per minute (constant) (hBLECs [4]; constant over the 180 min transport): around 0.5 % per minute
Papp at 180 min, 10 μM [5]: 26 ×10⁻⁶ cm/s
increase of levels of brain DHA (brain DHA): did not significantly increase

CC/C=C\C/C=C\C/C=C\C/C=C\C/C=C\C/C=C\CCC(=O)O[C@H](COC(=O)CCCCCCCCCCCCCCC)COP(=O)([O-])OCC[N+](C)(C)C [PC-DHA, 1-palmitoyl,2-docosahexaenoyl-sn-glycero-3-phosphatidylcholine]
% of initial radioactivity in the abluminal medium [1]: 4%

Lucifer Yellow
BBB permeability to Lucifer yellow (control permeability) ([3]; control cells, absence of test lipids, 180 min): 0.55 ± 0.06 x 10^−3 cm min^−1
